Experimental findings from ChEMBL document CHEMBL1123157, “Thromboxane synthetase inhibitors and antihypertensive agents. 1. N-[(1H-imidazol-1-yl)alkyl]aryl amides and N-[(1H-1,2,4-triazol-1-yl)alkyl]aryl amides” (J Med Chem, 1986) are described below.

Assay [1] concerns the target T1, Thromboxane-A synthase (Rattus norvegicus) (UniProt P49430).
T1 sequence (whole entry): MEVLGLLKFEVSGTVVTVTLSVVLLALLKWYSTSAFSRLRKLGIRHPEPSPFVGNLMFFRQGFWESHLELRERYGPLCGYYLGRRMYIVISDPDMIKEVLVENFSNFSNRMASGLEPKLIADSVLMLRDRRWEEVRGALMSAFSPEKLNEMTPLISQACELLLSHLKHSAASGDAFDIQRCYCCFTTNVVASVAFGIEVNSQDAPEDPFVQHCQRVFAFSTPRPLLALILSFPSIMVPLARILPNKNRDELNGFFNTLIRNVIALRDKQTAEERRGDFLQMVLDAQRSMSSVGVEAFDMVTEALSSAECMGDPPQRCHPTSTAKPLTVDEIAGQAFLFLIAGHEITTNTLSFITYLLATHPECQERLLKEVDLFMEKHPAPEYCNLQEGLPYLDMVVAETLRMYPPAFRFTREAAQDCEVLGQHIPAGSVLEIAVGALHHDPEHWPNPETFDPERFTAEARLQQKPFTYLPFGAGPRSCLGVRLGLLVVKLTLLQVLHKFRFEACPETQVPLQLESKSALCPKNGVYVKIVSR
The assay can be described thus: Inhibitory activity for thromboxane synthetase determined by TXB2 levels in platelets from spontaneously hypertensive rats. Also noted: concentration or dose not given beside the values. Particulars: concentration not given here. Put shortly: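 Washed SHR platelets in oxygenated Krebs phosphate buffer, pH 7.4, 4.5-6.0 × 10^4/μL, incubated with vehicle or drug for 10 min at 37 °C. Stopped with ice and citric acid. Supernatant TXB2 measured by RIA; TXB2 in boiled controls subtracted; % inhibition calculated. IC50 read graphically from % inhibition vs log concentration; single-point screen at 10^-4 M.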

Another assay has as its system Rattus norvegicus. The assay can be described thus: Antihypertensive activity in spontaneously hypertensive rats tested at 100 mg/kg po/day for 2 days. The format is functional, organism-based. Also noted: dose 100 mg/kg. Put shortly:
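Male 16-week-old Okamoto SHR (mean arterial pressure about 170 mmHg), 1-3 rats per compound. Given by gavage in 2% preboiled starch (50 mg/mL), 100 mg/kg or less, with 0.9% NaCl load (25 mL/kg). Second dose without saline 24 h later. Mean arterial pressure measured 28 h after first dose. Active if ≤116 mmHg in one rat or mean ≤122 mmHg in two.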

Activity calls are given as the source filed them.

By inhibition is commonly meant the share of the control response that was lost under treatment. In the case of `O=C(/C=C/c1ccc(Cl)cc1)NCCCn1cncn1`, the inhibition in assay [1] stood at 47%. Further, the outcome with Rattus norvegicus was inactive. For the compound `CCCCOc1ccc(C(=O)NCCCn2cncn2)cc1`, the inhibition in assay [1] was found to be 71%. Further, the outcome in the assay with Rattus norvegicus was inactive. Regarding `O=C(O)c1ccccc1C(=O)NCCCCn1ccnc1`, in assay [1], the inhibition was found to be 50%. The result with Rattus norvegicus was inactive.

The compound `O=C(NCCCn1cncn1)c1ccc(F)cc1` returned an inhibition in assay [1] of 67%. Moreover, in the assay with Rattus norvegicus, the outcome was inactive. The like results for `CC(CNC(=O)c1ccc(Cl)c(Cl)c1)Cn1ccnc1` (stereo not given) were, in that order, 86% and “inactive”. In the same order, the values of `O=C(Cc1ccc(F)cc1)NCCCn1ccnc1` are 33% and “inactive”. The compound `Cc1nccn1CCCNC(=O)c1ccc(Br)cc1` gave an inhibition in assay [1] of 66%. Moreover, the outcome with Rattus norvegicus was inactive. In the case of `O=C(O)c1ccccc1C(=O)NCCCn1ccnc1`, the inhibition in assay [1] came out at 82%. Also, the outcome with Rattus norvegicus was inactive.

`O=C(NCCn1ccnc1)c1ccc(Cl)c(Cl)c1` returned an inhibition in assay [1] of 59%. The outcome with Rattus norvegicus was inactive. Consider `O=C(NCCCn1ccnc1)c1cccc(F)c1`, for which, in assay [1], the inhibition was determined as 96%. For the same compound, in the assay on Rattus norvegicus, the result was inactive. For `Cc1ccc(C(=O)NCCCn2ccnc2)cc1`, the inhibition in assay [1] was determined as 83%. In addition, the outcome with Rattus norvegicus was inactive. In turn, `O=C(NCCCCCn1cncn1)c1ccc(Cl)cc1` yielded an inhibition in assay [1] of 79%. In addition, the outcome with Rattus norvegicus was inactive. Consider `O=C(NCCCCCn1ccnc1)c1ccc(Br)cc1`, for which the inhibition in assay [1] turned out to be 100%. For the same compound, in the assay with Rattus norvegicus, the result was inactive. On to `O=C(NCCCCn1ccnc1)c1ccccc1`, for which, in assay [1], the inhibition was 91%. For the same compound, in the assay with Rattus norvegicus, the outcome was inactive. In assay [1], `O=C(NCCCn1cncn1)c1ccc(C(=O)c2ccccc2)cc1` displayed an inhibition of 65%. Moreover, the result in the assay with Rattus norvegicus was inactive.

In assay [1], `O=C(NCCCn1cncn1)c1cccc(Br)c1` came in with an inhibition of 85%. Moreover, the result in the assay with Rattus norvegicus was inactive. `O=C(NCCCn1cncn1)c1cccc(F)c1`: in assay [1], the inhibition turned out to be 82%. For the same compound, the result in the assay with Rattus norvegicus was inactive. In the same order, the values of `O=C(NCCCCn1cncn1)c1cccc(Cl)c1` are 87% and “inactive”. Turning to `O=C(NC/C=C/Cn1ccnc1)c1ccc(C(F)(F)F)cc1` (stereo in doubt; 53), the inhibition in assay [1] is 93%. Moreover, the outcome in the assay on Rattus norvegicus was inactive.

Regarding `COc1ccc(C(=O)NCCCn2ccnc2)cc1`, the inhibition in assay [1] is 89%. Moreover, in the assay on Rattus norvegicus, the outcome was inactive.

In the case of `O=C(NCCCn1ccnc1)c1ccccc1F`, the inhibition in assay [1] came to 84%. Moreover, the result with Rattus norvegicus was inactive.

`Cc1nccn1CCCNC(=O)c1cccc(Br)c1` returned an inhibition in assay [1] of 64%. Also, the result in the assay on Rattus norvegicus was inactive. In assay [1], `O=C(CCc1ccccc1)NCCCn1ccnc1` displayed an inhibition of 64%. Besides, in the assay with Rattus norvegicus, the outcome was inactive.

In assay [1], `CC(=O)Nc1ccc(C(=O)NCCCn2ccnc2)cc1` had an inhibition of 99%. In the assay on Rattus norvegicus, the outcome was inactive. In the same order, the values of `CC(CCNC(=O)c1cccc(Cl)c1)n1ccnc1` (stereo not given) are 93% and “inactive”. In assay [1], `O=C(NCCCCn1cncn1)c1ccc(Cl)cc1` came in with an inhibition of 52%. Moreover, in the assay on Rattus norvegicus, the result was inactive.

`N#Cc1ccc(C(=O)NCCCn2ccnc2)cc1` displayed an inhibition in assay [1] of 91%. Also, the outcome in the assay on Rattus norvegicus was inactive. The compound `Cc1nccn1CCCNC(=O)c1cccc(Cl)c1` had an inhibition in assay [1] of 59%. Besides, the outcome in the assay on Rattus norvegicus was inactive. As for `O=C(NCCCn1ccnc1)c1ccc(-c2ccccc2)cc1`, the inhibition in assay [1] came to 100%. In addition, in the assay on Rattus norvegicus, the result was inactive. As to `O=C(NC/C=C/Cn1ccnc1)c1ccc(Cl)cc1` (stereo in doubt; 52), the inhibition in assay [1] came out at 91%. For the same compound, in the assay on Rattus norvegicus, the outcome was inactive.

Turning to `CC(CNC(=O)c1ccc(Cl)cc1)Cn1ccnc1` (stereo not given), the inhibition in assay [1] worked out at 100%. Further, the result in the assay on Rattus norvegicus was inactive.

The compound `CCCCOc1ccc(C(=O)NCCCn2ccnc2)cc1` registered an inhibition in assay [1] of 75%. Besides, the result in the assay with Rattus norvegicus was inactive. Take `O=C(NCCCCn1cncn1)c1ccc(C(F)(F)F)cc1`: the inhibition in assay [1] came out at 38%. The outcome in the assay with Rattus norvegicus was inactive.

`O=C(NCCCCCCCCn1ccnc1)c1ccc(Br)cc1` had an inhibition in assay [1] of 100%. For the compound `O=C(O)c1ccc(OCCn2ccnc2)cc1`, the inhibition in assay [1] came out at 98%. In turn, `O=C(NCCCn1ccnc1)c1ccc(Cl)c(Cl)c1` displayed an inhibition in assay [1] of 93%. In addition, the outcome with Rattus norvegicus was inactive. `O=C(NCCCn1ccnc1)C1CC1c1ccccc1` (stereo not given) gave an inhibition in assay [1] of 100%. The result with Rattus norvegicus was inactive.

Compound `Cc1nccn1CCCNC(=O)c1ccc(Cl)c(Cl)c1` returned an inhibition in assay [1] of 82%. Moreover, the outcome in the assay on Rattus norvegicus was inactive. Compound `CCc1nccn1CCCNC(=O)c1ccc(Cl)cc1` had an inhibition in assay [1] of 32%. Besides, the outcome in the assay on Rattus norvegicus was inactive.

Turning to `O=C(NCCn1cncn1)c1ccc(Br)cc1`, in assay [1], the inhibition is 0%. In addition, the outcome in the assay with Rattus norvegicus was inactive. `O=C(NCCCn1ccnc1)c1ccc(C(=O)c2ccccc2)cc1` had an inhibition in assay [1] of 100%. Moreover, in the assay with Rattus norvegicus, the result was inactive. Regarding `Cc1cn(CCCNC(=O)c2cccc(Br)c2)cn1`, the inhibition in assay [1] worked out at 93%. Further, the result with Rattus norvegicus was inactive. Compound `CC(CCNC(=O)c1ccc(C(F)(F)F)cc1)n1ccnc1` (stereo not given) gave an inhibition in assay [1] of 94%. The outcome in the assay with Rattus norvegicus was inactive. On to `COc1cc(C(=O)NCCCn2ccnc2)cc(OC)c1OC`, for which the inhibition in assay [1] was 100%. Moreover, the outcome in the assay on Rattus norvegicus was inactive. With `CC(=O)Nc1ccc(C(=O)NCCCn2cncn2)cc1`, the inhibition in assay [1] worked out at 75%. Moreover, the outcome in the assay with Rattus norvegicus was inactive.

`O=C(NCCCn1cncn1)c1cccc([N+](=O)[O-])c1`: in assay [1], the inhibition stood at 72%. Further, the outcome with Rattus norvegicus was inactive.

The compound `CN(C)c1ccc(C(=O)NCCCn2ccnc2)cc1` registered an inhibition in assay [1] of 93%. In the assay on Rattus norvegicus, the outcome was inactive. In assay [1], `O=C(NCCCCn1cncn1)c1ccc(Br)cc1` returned an inhibition of 88%. In the assay with Rattus norvegicus, the outcome was inactive. For the compound `CCNc1ccccc1C(=O)NCCCn1ccnc1`, in assay [1], the inhibition was 86%. The outcome in the assay on Rattus norvegicus was inactive.

In turn, `O=C(O)c1ccccc1C(=O)NCCCn1cncn1` returned an inhibition in assay [1] of 23%. Further, in the assay on Rattus norvegicus, the result was inactive. The like results for `O=C(NCCCn1cncn1)c1cccc(C(F)(F)F)c1` were, in that order, 71% and “inactive”. The like results for `O=C(NC/C=C/Cn1ccnc1)c1ccc(Cl)cc1` (stereo in doubt; 51) were, in that order, 100% and “inactive”. With `O=C(NCCCCCn1cncn1)c1ccc(Br)cc1`, in assay [1], the inhibition is 81%. In addition, the result in the assay on Rattus norvegicus was inactive. Compound `O=C(NCCCCn1cncn1)c1ccc(Cl)c(Cl)c1` yielded an inhibition in assay [1] of 82%. Moreover, in the assay on Rattus norvegicus, the outcome was inactive. Take `O=C(NCCCn1ccnc1)c1ccccc1Br`: the inhibition in assay [1] was 50%. In addition, the result with Rattus norvegicus was inactive. In the same order, the values of `O=C(NCCCCn1ccnc1)c1ccc(Cl)c(Cl)c1` are 100% and “inactive”. The like results for `COc1cc(C(=O)NCCCn2cncn2)cc(OC)c1OC` were, in that order, 64% and “inactive”. The like results for `O=C(NCCCn1cncn1)c1ccc(Br)cc1` were, in that order, 40% and “inactive”. `Cc1nccn1CCCNC(=O)c1cccc(C(F)(F)F)c1` showed an inhibition in assay [1] of 75%. Further, in the assay on Rattus norvegicus, the outcome was inactive.

In assay [1], `CNc1ccccc1C(=O)NCCCn1ccnc1` showed an inhibition of 57%. Moreover, in the assay on Rattus norvegicus, the outcome was inactive. In the case of `O=C(NCCCn1ccnc1)c1ccccc1`, in assay [1], the inhibition came to 96%. The result with Rattus norvegicus was inactive. In assay [1], `O=C(NC/C=C/Cn1ccnc1)c1ccc(C(F)(F)F)cc1` (stereo in doubt; 54) yielded an inhibition of 95%. Further, in the assay on Rattus norvegicus, the result was inactive. The compound `O=C(NCCCn1ccnc1)c1ccccc1Cl` showed an inhibition in assay [1] of 100%. Also, the outcome in the assay with Rattus norvegicus was inactive. `O=C(NCCCn1cncn1)c1ccccc1-c1ccccc1` returned an inhibition in assay [1] of 65%. For the same compound, the result with Rattus norvegicus was inactive. `CC(=O)c1ccc(C(=O)NCCCn2ccnc2)cc1`: the inhibition in assay [1] was found to be 90%. For the same compound, the result in the assay with Rattus norvegicus was inactive. Regarding `O=C(NCCCn1ccnc1)c1ccc(F)cc1`, the inhibition in assay [1] is 87%. For the same compound, the result in the assay on Rattus norvegicus was inactive.
